In ChEMBL document CHEMBL5032493, “Synthesis and Evaluation of PPARδ Agonists That Promote Osteogenesis in a Human Mesenchymal Stem Cell Culture and in a Mouse Model of Human Osteoporosis” (J Med Chem, 2021):
The source made the active and inactive calls. No cut-off for these calls is given here.

Key:
[1] = system: Mesenchymal stem cells; assay: Induction of osteogenesis differentiation in human Mesenchymal stem cells at 1 uM incubated for 21 days by Alizarin Red S staining-based microscopic analysis; format: functional, cell-based; settings: time 21.0 day
[2] = system: Mesenchymal stem cells; assay: Induction of adipogenesis differentiation in human Mesenchymal stem cells at 1 uM incubated for 21 days by […] staining-based microscopic analysis; format: functional, cell-based; settings: time 21.0 day
[3] = system: Mesenchymal stem cells; assay: Induction of adipogenesis differentiation in human Mesenchymal stem cells at 10 uM incubated for 21 days by […] staining-based microscopic analysis; format: functional, cell-based; settings: time 21.0 day
[4] = system: Mesenchymal stem cells; assay: Induction of osteogenesis differentiation in human Mesenchymal stem cells at 10 uM incubated for 21 days by Alizarin Red S staining-based microscopic analysis; format: functional, cell-based; settings: time 21.0 day
[5] = target: T1, Peroxisome proliferator-activated receptor alpha (Homo sapiens, UniProt Q07869); assay: Agonist activity at human PPARalpha transfected in COS-7 cells assessed luciferase activity measured after 24 hrs by cell based luciferase transactivation assay
T1 sequence (Q07869 whole entry): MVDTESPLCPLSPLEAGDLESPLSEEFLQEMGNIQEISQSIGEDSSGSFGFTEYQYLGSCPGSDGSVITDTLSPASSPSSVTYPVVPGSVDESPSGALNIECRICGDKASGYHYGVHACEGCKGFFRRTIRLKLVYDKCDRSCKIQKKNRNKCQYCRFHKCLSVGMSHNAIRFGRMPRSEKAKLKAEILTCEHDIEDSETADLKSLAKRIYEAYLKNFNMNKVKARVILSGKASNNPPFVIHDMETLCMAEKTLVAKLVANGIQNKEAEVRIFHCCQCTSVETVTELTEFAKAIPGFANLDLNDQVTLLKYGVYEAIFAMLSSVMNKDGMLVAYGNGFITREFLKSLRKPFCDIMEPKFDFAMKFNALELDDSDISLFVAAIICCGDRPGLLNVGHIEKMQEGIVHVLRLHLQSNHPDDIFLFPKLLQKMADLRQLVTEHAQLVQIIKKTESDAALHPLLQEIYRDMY
Outline: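 Transient transfection of COS-7 cells with human PPARα, PPARγ or PPARδ plus luciferase reporter; constitutive Renilla luciferase also read. Three or more independent experiments in triplicate (N ≥ 9).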

[6] = target: T2, Peroxisome proliferator-activated receptor gamma (Homo sapiens, UniProt P37231); assay: Agonist activity at human PPARgamma transfected in COS-7 cells assessed luciferase activity measured after 24 hrs by cell based luciferase transactivation assay
T2 sequence (P37231 whole entry): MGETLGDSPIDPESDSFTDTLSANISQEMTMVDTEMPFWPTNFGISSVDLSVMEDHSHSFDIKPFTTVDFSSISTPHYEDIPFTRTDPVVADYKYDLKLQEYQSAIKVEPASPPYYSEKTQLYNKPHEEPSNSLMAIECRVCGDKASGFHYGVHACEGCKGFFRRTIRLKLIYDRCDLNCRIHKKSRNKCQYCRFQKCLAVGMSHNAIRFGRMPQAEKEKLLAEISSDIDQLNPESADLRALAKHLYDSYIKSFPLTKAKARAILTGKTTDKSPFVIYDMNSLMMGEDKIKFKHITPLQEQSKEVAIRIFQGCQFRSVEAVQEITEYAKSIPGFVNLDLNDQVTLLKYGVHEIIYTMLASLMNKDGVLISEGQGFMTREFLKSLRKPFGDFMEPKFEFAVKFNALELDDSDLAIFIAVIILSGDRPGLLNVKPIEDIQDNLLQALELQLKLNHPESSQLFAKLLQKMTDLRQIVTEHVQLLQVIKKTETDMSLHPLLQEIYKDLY

[7] = target: T3, Peroxisome proliferator-activated receptor alpha (Homo sapiens) (UniProt Q07869); assay: Agonist activity at human PPARalpha transfected in COS-7 cells assessed maximum luciferase activity measured after 24 hrs by cell based luciferase transactivation assay relative to gemfibrozil; settings: filed as agonist
T3 sequence (whole entry): T1 sequence (Q07869 whole entry)
Outline: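 Transient transfection of COS-7 cells with human PPARα, PPARγ or PPARδ plus luciferase reporter; constitutive Renilla luciferase also read. […] Three or more independent experiments in triplicate (N ≥ 9).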

[8] = system: Mus musculus; assay: Antiosteoporotic activity against OVX-induced bone loss C57BL/6 mouse model assessed as increase in trabecular bone density at 10 mg/kg, po for 6 weeks by microcomputed tomography method relative to sham treated control; format: functional, organism-based
Outline: (§1)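 Female C57BL/6 mice ovariectomized at 12 weeks of age; sham-operated group kept ovaries intact. After recovery, daily oral gavage of compound or vehicle for 6 weeks, sacrifice at 22 weeks of age. Distal femur trabecular structure analysed by micro-computed tomography, including bone volume/total volume, compared with sham mice; GW0742 as positive control.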

[9] = system: Mesenchymal stem cells; assay: Cytotoxicity against human Mesenchymal stem cells expressing human PPARdelta assessed as morphological changes at 50 uM by microscopy analysis; format: cell-based
[10] = Cytotoxicity against human HEK293T/17 cells assessed as reduction in cell viability incubated for 24 hrs by MTT assay; format: cell-based; settings: hek293t/17, 24 h
Outline: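 HEK 293T/17 cultures were exposed to drug for 24 h and viability was read by standard MTT. Doses came from serial dilution in medium, top dose 100 μM. Controls were medium only, a DMSO vehicle at its highest level (0.1% in medium before adding to cells), and H2O2 as a toxic control. Runs were in quadruplicate (N = 4), reported as mean with SD and compared to 0 μM by two-tailed P.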

[11] = Cytotoxicity against human HEK293T/17 cells assessed as reduction in cell viability at 10 to 100 uM measured after 72 hrs by MTT assay; format: cell-based; settings: hek293t/17, 72 h, dose 10-100 µM
Outline: (§2)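 HEK 293T/17 cultures exposed to agent for 24 h or 72 h; viability by MTT. Controls: H2O2 (toxic positive), plain medium, vehicle at 0.1% DMSO corresponding to the 100 μM dose; doses by serial dilution in medium. Quadruplicate (N = 4), mean with SD; two-tailed P versus 0 μM. Viability <70% taken as relevant to human toxicity.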

[12] = system: L929; assay: Cytotoxicity against mouse L929 cells assessed as reduction in cell viability at 100 uM; format: cell-based; settings: l929, 100 µM
[13] = system: L929; assay: Cytotoxicity against mouse L929 cells assessed as reduction in cell viability at 1 to 100 uM measured after 72 hrs; format: cell-based; settings: l929, 72 h, dose 1-100 µM
[14] = system: Mesenchymal stem cells; assay: Induction of adipogenesis differentiation in human Mesenchymal stem cells at 20 uM incubated for 21 days by […] staining-based microscopic analysis; format: functional, cell-based; settings: time 21.0 day
[15] = system: Mesenchymal stem cells; assay: Induction of osteogenesis differentiation in human Mesenchymal stem cells at 20 uM incubated for 21 days by Alizarin Red S staining-based microscopic analysis; format: functional, cell-based; settings: time 21.0 day
[16] = target: T4, Peroxisome proliferator-activated receptor delta (Homo sapiens, UniProt Q03181); assay: Agonist activity at human PPARdelta transfected in COS-7 cells assessed luciferase activity measured after 24 hrs by cell based luciferase transactivation assay
T4 sequence (Q03181 whole entry): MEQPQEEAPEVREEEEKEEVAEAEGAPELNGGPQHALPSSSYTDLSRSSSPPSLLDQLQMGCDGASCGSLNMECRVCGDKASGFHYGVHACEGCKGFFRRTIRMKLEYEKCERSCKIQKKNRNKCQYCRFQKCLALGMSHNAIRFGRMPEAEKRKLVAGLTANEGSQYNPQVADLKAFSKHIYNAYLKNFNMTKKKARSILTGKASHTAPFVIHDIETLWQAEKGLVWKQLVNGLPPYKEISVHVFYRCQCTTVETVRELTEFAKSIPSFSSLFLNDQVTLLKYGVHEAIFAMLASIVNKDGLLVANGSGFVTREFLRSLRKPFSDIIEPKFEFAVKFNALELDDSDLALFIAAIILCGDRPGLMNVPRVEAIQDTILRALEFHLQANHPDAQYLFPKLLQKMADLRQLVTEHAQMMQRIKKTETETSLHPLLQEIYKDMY

[17] = system: Mus musculus; assay: Antiosteoporotic activity against OVX-induced bone loss C57BL/6 mouse model assessed as increase in ratio of bone volume to total volume at 10 mg/kg, po for 6 weeks by microcomputed tomography method relative to sham treated control; format: functional, organism-based; outline: as §1
[18] = system: Mus musculus; assay: Antiosteoporotic activity against OVX-induced bone loss C57BL/6 mouse model assessed as increase in microarchitectures at 10 mg/kg, po for 6 weeks by microcomputed tomography method relative to sham treated control; format: functional, organism-based; outline: as §1
[19] = Glutathione reactivity at pH 7.4 assessed as compound remaining measured after 24 hrs by LC-MS/MS method; format: physicochemical; settings: pH 7.4, 24 h
Outline: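 Substrate incubated in triplicate with 10-fold excess glutathione in pH 7.4 phosphate buffer containing 50% methanol at 25 °C for up to 24 h. Substrate loss followed at several time points by LC-MS/MS, which also confirmed the structure of glutathione conjugates.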

[20] = Toxicity in OVX-induced bone loss C57BL/6 mouse model assessed as change in body weight at 10 mg/kg, po for 6 weeks; format: organism-based; settings: in vivo, 1008 h
Outline: (§3)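 OVX C57BL/6 females (surgery at 12 weeks, sham controls) dosed daily by oral gavage for 6 weeks. Gross toxicity monitored during dosing as weight, behaviour, eating and other habits versus controls.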

[21] = Toxicity in OVX-induced bone loss C57BL/6 mouse model assessed as change in behaviour at 10 mg/kg, po for 6 weeks; format: organism-based; settings: in vivo, 1008 h; outline: as §3
[22] = Toxicity in OVX-induced bone loss C57BL/6 mouse model assessed as change in eating at 10 mg/kg, po for 6 weeks; format: organism-based; settings: in vivo, 1008 h; outline: as §3
[23] = system: COS-7 (Chlorocebus aethiops); assay: Cytotoxicity against COS-7 cells expressing human PPARdelta assessed as morphological changes at lower concentration by microscopy analysis; settings: monkey
[24] = system: PPARdelta (human, expressed in COS-7 cells); assay: Cell toxicity index, ratio of CT50 to EC50 for agonist activity at human PPARdelta expressed in COS-7 cells; settings: monkey
[25] = Cytotoxicity against human HEK293T/17 cells assessed as reduction in cell viability at 10 to 100 uM measured after 24 hrs by MTT assay; format: cell-based; settings: hek293t/17, 24 h, dose 10-100 µM; outline: as §2

Row | Compound | Activity [1] | Activity [2] | Activity [3] | Activity [4] | EC50 ([5]; read-out: EC50) | EC50 ([6]; read-out: EC50) | Emax [7] | Activity [8] | Activity [9] | Activity [11] | Activity [12] | Activity [13] | Activity [14] | Activity [15] | EC50 [16] | Activity [17] | Stability [19] | Activity [20] | Activity [21] | Activity [22] | further results
1 | Cc1cc(SCc2sc(-c3ccc(C(F)(F)F)c(F)c3)nc2C)ccc1OCC(=O)O | Active | inactive | inactive | Active | 2.5 µM | 9.53 µM | > 108% | Active | Toxic | Toxic | Toxic | Toxic |  |  |  |  |  |  |  |  | Activity [10]: Toxic
2 | Cc1nc(-c2ccc(C(F)(F)F)cc2)sc1CN(C)c1ccc(/C=C/C(=O)O)cc1 | Active | inactive | Active | Active | 0.947 µM | 24.7 µM | 44% | Active | Toxic |  |  |  | Active | Active | 0.199 µM | Active | Stable | Toxic | Toxic | Toxic | Activity [18]: Active; Activity [23]: Non-Toxic
3 | Cc1nc(-c2ccc(C(F)(F)F)c(F)c2)sc1CSc1ccc(/C=C/C(=O)O)cc1 | Active | inactive | inactive | Active | 0.915 µM | 1.3 µM | 163% |  |  | Toxic | Toxic | Toxic | inactive | Active | 0.134 µM | Active | Stable | Toxic | Toxic | Toxic | Activity [18]: Active; selectivity ratio [24]: 1350
4 | Cc1cc(N(C)Cc2sc(-c3ccc(C(F)(F)F)cc3)nc2C)ccc1/C=C/C(=O)O | Active | inactive | inactive | Active |  |  |  | Active | Toxic | Toxic | Non-Toxic | Toxic | inactive | Active | 0.335 µM | Active | Stable | Toxic | Toxic | Toxic | EC50 ([5]; cos-7): Not Active; EC50 ([6]; cos-7): Not Active; Activity [18]: Active; Activity [25]: Toxic; selectivity ratio [24]: 250; Activity [23]: Non-Toxic
5 | Cc1nc(-c2ccc(C(F)(F)F)c(F)c2)sc1COc1ccc(/C=C/C(=O)O)cc1 | Active | inactive | Active | Active | 51.3 µM | 13.2 µM | 346% | Active |  |  |  |  | inactive | Active | 0.0959 µM | Active | Stable | Toxic | Toxic | Toxic | 
6 | Cc1nc(-c2ccc(C(F)(F)F)cc2)sc1COc1ccc(/C=C/C(=O)O)cc1 | Active | Active |  |  | 2.23 µM |  | 135% |  | Toxic |  |  |  |  |  | 0.274 µM |  |  |  |  |  | EC50 ([6]; cos-7): Not Active; Activity [23]: Non-Toxic
